Measurements: ChEMBL document CHEMBL4725358 (J Med Chem, 2020)
Activity calls are given as the source filed them. The calls are words filed in the database; no cut-off is given here.

What was measured:
Type in all cases: cell-based
[1] = molecular target: Probable G-protein coupled receptor 34 (Mus musculus, UniProt Q9R1K6); test: Agonist activity at mouse GPR34 expressed in HEK293 cells co-transfected with AP-TGFalpha/Galphaq/i1 assessed as induction of ectodomain shedding of membrane bound AP-TGFalpha after 1 hr by p-NPP substrate based microplate reader analysis; settings: read-out: EC50
In short: (§1)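 HEK293 cells transiently transfected with AP-TGFα, chimeric Gα and mouse GPR34 vectors, then treated with compound. Empty-vector cells (AP-TGFα plus chimeric Gα) served as background. Receptor-specific AP-TGFα release was taken after subtracting that background, and concentration-response curves gave EC50 and Emax. Mean and SEM of 3−8 independent experiments.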

[2] = molecular target: Probable G-protein coupled receptor 34 (Mus musculus) (UniProt Q9R1K6); test: Agonist activity at mouse GPR34 expressed in HEK293 cells co-transfected with AP-TGFalpha/Galphaq/i1 assessed as induction of ectodomain shedding of membrane bound AP-TGFalpha after 1 hr by p-NPP substrate based microplate reader analysis relative to control; in short: as §1
[3] = molecular target: Probable G-protein coupled receptor 34 (Mus musculus) (UniProt Q9R1K6); test: Agonist activity at mouse GPR34 expressed in HEK293 cells co-transfected with AP-TGFalpha/Galphaq/i1 assessed as induction of ectodomain shedding of membrane bound AP-TGFalpha after 1 hr by p-NPP substrate based microplate reader analysis relative to positive control; in short: as §1
[4] = molecular target: Putative P2Y purinoceptor 10 (Mus musculus, UniProt Q8BFU7); test: Agonist activity at mouse P2Y10 expressed in HEK293 cells co-transfected with AP-TGFalpha/Galphaq/i1 assessed as induction of ectodomain shedding of membrane bound AP-TGFalpha after 1 hr by p-NPP substrate based microplate reader analysis
In short: (§2)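 Run the same way as the GPR34 shedding assay, but with a mouse P2Y10 expression vector in HEK293 cells alongside AP-TGFα and chimeric Gα. Receptor-specific AP-TGFα release was found by subtracting the empty-vector background. EC50 and Emax came from concentration-response curves. Mean and SEM of 3−8 independent experiments.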

[5] = molecular target: Putative P2Y purinoceptor 10 (Mus musculus) (UniProt Q8BFU7); test: Agonist activity at mouse P2Y10 expressed in HEK293 cells co-transfected with AP-TGFalpha/Galphaq/i1 assessed as induction of ectodomain shedding of membrane bound AP-TGFalpha after 1 hr by p-NPP substrate based microplate reader analysis relative to control; in short: as §2
[6] = molecular target: Putative P2Y purinoceptor 10 (Mus musculus) (UniProt Q8BFU7); test: Agonist activity at mouse P2Y10 expressed in HEK293 cells co-transfected with AP-TGFalpha/Galphaq/i1 assessed as induction of ectodomain shedding of membrane bound AP-TGFalpha after 1 hr by p-NPP substrate based microplate reader analysis relative to positive control; in short: as §2
[7] = molecular target: T1, G protein-coupled receptor 34a (Danio rerio, UniProt Q6XCC7); test: Agonist activity at zebrafish GPR34 type a expressed in HEK293 cells co-transfected with AP-TGFalpha/Galphaq/i1 assessed as induction of ectodomain shedding of membrane bound AP-TGFalpha after 1 hr by p-NPP substrate based microplate reader analysis
T1 sequence (Q6XCC7 whole entry): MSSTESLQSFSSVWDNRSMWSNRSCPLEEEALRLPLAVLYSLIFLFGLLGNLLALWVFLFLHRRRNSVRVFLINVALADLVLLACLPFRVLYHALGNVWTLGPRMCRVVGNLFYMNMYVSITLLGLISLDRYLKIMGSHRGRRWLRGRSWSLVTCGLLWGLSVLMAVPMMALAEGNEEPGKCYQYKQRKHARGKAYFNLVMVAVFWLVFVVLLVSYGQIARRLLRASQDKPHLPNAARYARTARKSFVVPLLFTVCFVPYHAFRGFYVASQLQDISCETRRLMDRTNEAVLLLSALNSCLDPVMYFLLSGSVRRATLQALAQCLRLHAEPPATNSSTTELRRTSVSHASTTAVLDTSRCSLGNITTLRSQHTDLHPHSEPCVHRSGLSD

[8] = molecular target: T2, G protein-coupled receptor 34b (Danio rerio, UniProt B0S6P9); test: Agonist activity at zebrafish GPR34 type b expressed in HEK293 cells co-transfected with AP-TGFalpha/Galphaq/i1 assessed as induction of ectodomain shedding of membrane bound AP-TGFalpha after 1 hr by p-NPP substrate based microplate reader analysis
T2 sequence (B0S6P9 whole entry): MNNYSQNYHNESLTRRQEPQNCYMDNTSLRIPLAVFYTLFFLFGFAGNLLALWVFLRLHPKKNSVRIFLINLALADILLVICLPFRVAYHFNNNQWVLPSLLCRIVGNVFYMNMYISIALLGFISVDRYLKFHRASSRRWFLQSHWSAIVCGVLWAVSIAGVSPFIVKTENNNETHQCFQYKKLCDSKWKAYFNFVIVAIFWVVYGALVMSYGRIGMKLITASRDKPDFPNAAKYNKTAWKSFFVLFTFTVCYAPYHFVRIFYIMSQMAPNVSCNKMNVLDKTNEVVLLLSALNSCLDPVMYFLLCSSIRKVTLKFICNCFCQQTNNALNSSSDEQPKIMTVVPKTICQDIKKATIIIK

Chain of Putative P2Y purinoceptor 10 (Q8BFU7 whole entry, the tested form may be a part): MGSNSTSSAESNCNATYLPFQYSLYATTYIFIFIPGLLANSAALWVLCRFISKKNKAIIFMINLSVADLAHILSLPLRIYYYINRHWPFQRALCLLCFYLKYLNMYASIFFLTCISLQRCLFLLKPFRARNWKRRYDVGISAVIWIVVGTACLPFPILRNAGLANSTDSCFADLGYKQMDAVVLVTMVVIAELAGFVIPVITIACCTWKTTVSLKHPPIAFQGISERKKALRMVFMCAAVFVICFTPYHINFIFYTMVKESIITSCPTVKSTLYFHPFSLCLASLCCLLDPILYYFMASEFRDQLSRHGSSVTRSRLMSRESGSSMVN
Chain of Putative P2Y purinoceptor 10 (Mus musculus) (Q8BFU7 whole entry, the tested form may be a part): as above
Chain of Probable G-protein coupled receptor 34 (Mus musculus) (Q9R1K6 whole entry, the tested form may be a part): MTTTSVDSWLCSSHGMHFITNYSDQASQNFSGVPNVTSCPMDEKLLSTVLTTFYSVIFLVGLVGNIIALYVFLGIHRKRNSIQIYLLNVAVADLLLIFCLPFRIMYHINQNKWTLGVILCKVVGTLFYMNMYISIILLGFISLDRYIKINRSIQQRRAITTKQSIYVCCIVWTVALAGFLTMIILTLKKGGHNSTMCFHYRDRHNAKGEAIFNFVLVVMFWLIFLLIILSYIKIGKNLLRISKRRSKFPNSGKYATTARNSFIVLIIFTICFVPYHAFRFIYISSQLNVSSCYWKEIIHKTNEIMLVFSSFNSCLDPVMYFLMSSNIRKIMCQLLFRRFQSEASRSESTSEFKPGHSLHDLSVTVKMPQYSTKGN
Chain of Probable G-protein coupled receptor 34 (Q9R1K6 whole entry, the tested form may be a part): as above

| EC50 [1] | Emax [2] | fold change (FC) ([3]; filed as agonist) | EC50 [4] | Emax [5] | fold change (FC) ([6]; filed as agonist) | fold change (FC) [3] | EC50 [7] | EC50 [8] | fold change (FC) [6] | Compound |
| --- | --- | --- | --- | --- | --- | --- | --- | --- | --- | --- |
| 160 nM | 9.7% | 0.52 | 70 nM | 2.5% | 0.0088 | – | – | – | – | CCCCCCCC/C=C\CCCCCCCC(=O)O[C@H](COC)COP(=O)(O)OC[C@H](N)C(=O)O |
| 620 nM | 7.5% | 0.13 | > 3000 nM | inactive | – | – | – | – | inactive | CCCCCCCC/C=C\CCCCCCCC(=O)OC[C@H](COC)OP(=O)(O)OC[C@H](N)C(=O)O |
| > 3000 nM | inactive | – | 66 nM | 10.6% | 0.02 | inactive | – | – | – | CCCCCCCC/C=C\CCCCCCCC(=O)OCCOP(=O)(O)OC[C@H](N)C(=O)O |
| 540 nM | 6.2% | 0.12 | 20 nM | 13.7% | 0.11 | – | – | – | – | CCCCCCCC/C=C\CCCCCCCC(=O)OCCCOP(=O)(O)OC[C@H](N)C(=O)O |
| 24 nM | 12.8% | 4.8 | 250 nM | 12.4% | 0.0054 | – | – | – | – | CCCCCCCC/C=C\CCCCCCCC(=O)OC[C@@H](C)OP(=O)(O)OC[C@H](N)C(=O)O |
| 470 nM | 4.6% | 0.076 | 240 nM | 10.8% | 0.0061 | – | – | – | – | CCCCCCCC/C=C\CCCCCCCC(=O)OCCCCCOP(=O)(O)OC[C@H](N)C(=O)O |
| 250 nM | 6.1% | 0.22 | 79 nM | 11.4% | 0.02 | – | – | – | – | CCCCCCCC/C=C\CCCCCCCC(=O)O[C@H](C)COP(=O)(O)OC[C@H](N)C(=O)O |
| > 3000 nM | inactive | – | 390 nM | 11.6% | 0.0034 | inactive | – | – | – | CCCCCCCC/C=C\CCCCCCCC(=O)O[C@@H](C)COP(=O)(O)OC[C@H](N)C(=O)O |
| 11 nM | 12.9% | 12 | > 3000 nM | inactive | – | – | – | – | inactive | CCCCCCCC/C=C\CCCCCCCC(=O)OC[C@@H](COC)OP(=O)(O)OC[C@H](N)C(=O)O |
| 320 nM | 4.4% | 0.12 | 53 nM | 13.1% | 0.029 | – | – | – | – | CCCCCCCC/C=C\CCCCCCCC(=O)OCCCCOP(=O)(O)OC[C@H](N)C(=O)O |
| 170 nM | 11.2% | 0.56 | 37 nM | 11.3% | 0.034 | – | – | – | – | CCCCCCCC/C=C\CCCCCCCC(=O)OC[C@H](C)OP(=O)(O)OC[C@H](N)C(=O)O |

The next lines start with the molecule.

| Compound | EC50 [1] | Emax [2] | fold change (FC) ([3]; filed as agonist) | EC50 [4] | Emax [5] | fold change (FC) ([6]; filed as agonist) | fold change (FC) [3] | EC50 [7] | EC50 [8] | fold change (FC) [6] |
| --- | --- | --- | --- | --- | --- | --- | --- | --- | --- | --- |
| N[C@@H](COP(=O)(O)OCCOC(=O)CCc1ccccc1OCc1cccc(Oc2ccccc2)c1)C(=O)O | 220 nM | 12.4% | 0.44 | 2300 nM | 20.8% | 0.0013 | – | – | – | – |
| CCCCCCCCCCCOc1ccccc1CCC(=O)OC1COCCC1OP(=O)(O)OC[C@H](N)C(=O)O (single isomer, unassigned) | 340 nM | 3.7% | 0.1 | 1300 nM | 8.6% | 0.00079 | – | – | – | – |
| C#CCOC[C@H](COC(=O)CCCCCCC/C=C\CCCCCCCC)OP(=O)(O)OC[C@H](N)C(=O)O | 12 nM | 12.6% | 10 | 420 nM | 3.2% | 0.00074 | – | – | – | – |
| CCCCCCCCCCCOc1ccccc1CCC(=O)O[C@H]1COCC[C@@H]1OP(=O)(O)OC[C@H](N)C(=O)O | > 3000 nM | inactive | – | 150 nM | 12.4% | 0.0085 | inactive | – | – | – |
| CCOC[C@H](COC(=O)CCc1ccccc1OCc1cccc(Oc2ccccc2)c1)OP(=O)(O)OC[C@H](N)C(=O)O | 5 nM | – | – | > 3000 nM | – | – | – | > 3000 nM | 1200 nM | – |
| CCCCCCCCCCCOc1ccccc1CCC(=O)OCCOP(=O)(O)OC[C@H](N)C(=O)O | 330 nM | 4.8% | 0.12 | 5.7 nM | 12.7% | 0.32 | – | – | – | – |
| CCCCCCCCCCCOc1ccccc1CCC(=O)O[C@@H]1COCCC1OP(=O)(O)OC[C@H](N)C(=O)O (single isomer, unassigned) | 63 nM | 6.4% | 1.3 | 840 nM | 12% | 0.0018 | – | – | – | – |
| C[C@H](COC(=O)CCc1ccccc1OCc1cccc(Oc2ccccc2)c1)OP(=O)(O)OC[C@H](N)C(=O)O | 9 nM | 12.4% | 11 | 290 nM | 13.2% | 0.0056 | – | – | – | – |
| CCCCCCCCCCCOc1ccccc1CCC(=O)O[C@H]1CCOC[C@H]1OP(=O)(O)OC[C@H](N)C(=O)O | > 3000 nM | inactive | – | 420 nM | 3.2% | 0.0012 | inactive | – | – | – |
| COC[C@H](COC(=O)CCc1ccccc1OCc1cccc(Oc2ccccc2)c1)OP(=O)(O)OC[C@H](N)C(=O)O | 5.7 nM | 13.5% | 21 | > 3000 nM | inactive | – | – | – | – | inactive |
| CCCCCCCC/C=C\CCCCCCCC(=O)OC[C@@H](COCc1ccccc1)OP(=O)(O)OC[C@H](N)C(=O)O | 880 nM | 9.6% | 0.13 | 1400 nM | 7.3% | 0.00075 | – | – | – | – |
| C[C@H](COP(=O)(O)OC[C@H](N)C(=O)O)OC(=O)CCc1ccccc1OCc1cccc(Oc2ccccc2)c1 | 6.3 nM | 12% | 16 | 170 nM | 13.8% | 0.0099 | – | – | – | – |
| CCCCCCCCCCCOc1ccccc1CCC(=O)O[C@@H]1CCOC[C@@H]1OP(=O)(O)OC[C@H](N)C(=O)O | 220 nM | 8.9% | 0.61 | 1300 nM | 19.3% | 0.00089 | – | – | – | – |
| CCCCCCCC/C=C\CCCCCCCC(=O)OC[C@@H](COCCC)OP(=O)(O)OC[C@H](N)C(=O)O | 6.1 nM | 12.2% | 17 | > 3000 nM | inactive | – | – | – | – | inactive |
| CCCCCCCC/C=C\CCCCCCCC(=O)OC[C@@H](COCC)OP(=O)(O)OC[C@H](N)C(=O)O | 3.5 nM | 12.3% | 29 | > 3000 nM | inactive | – | – | – | – | inactive |
| CCCCCCCCCCCOc1ccccc1CCC(=O)OC1COCC[C@H]1OP(=O)(O)OC[C@H](N)C(=O)O (single isomer, unassigned) | 2.9 nM | 10% | 32 | 26 nM | 11.4% | 0.039 | – | – | – | – |
